ChEMBL document CHEMBL4270526, “A novel NAE/UAE dual inhibitor LP0040 blocks neddylation and ubiquitination leading to growth inhibition and apoptosis of cancer cells” (Eur J Med Chem, 2018)
Active and inactive are the calls of the source. No cut-off for these calls is given here.

Legend:
AGS [1] = assay: Synergistic antiproliferative activity against human AGS cells assessed as combination index constant at 1 uM after 48 hrs in presence of 7.5 nM BTZ by CCK8 assay; type: functional
In short: (§1)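 AGS cells at 6×10^3/well attached for 12 h, then exposed for 48 h to compound, bortezomib, or both at set concentrations. CCK-8 added for 4 h, then OD read at 450 nm. Inhibition rates E used for q = E(combo)/(E1+E2−E1×E2). Triplicate experiments.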

[2] = target: T1, NEDD8 activating enzyme (Homo sapiens) (UniProt Q8TBC4+Q13564); assay: Inhibition of NAE in human AGS cells assessed as reduction in Cullins-NEDD8 conjugation level after 24 hrs by Western blot analysis; type: cell-based
In short: (§2)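 AGS cells given 2, 4, 6, 8 or 10 μM compound or 0.1% DMSO for 24 h, washed in ice-cold PBS and lysed in RIPA on ice. Equal protein loads run by SDS-PAGE: non-reducing for NEDD8/SUMO/Ub conjugates, reducing for p27, NRF2, CDT1 and cleaved caspase-3. Blotted to PVDF with primary antibody overnight at 4 °C and HRP secondary, ECL detection, densitometry. Three repeats.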

[3] = target: Serine/threonine-protein kinase Chk1 (Homo sapiens) (UniProt O14757); assay: Inhibition of CHK1 (unknown origin) at 30 uM relative to control
AGS [4] = assay: Induction of apoptosis in human AGS cells assessed as necrotic cells at 4 uM after 36 hrs by Annexin-V-FITC/propidium iodide staining based flow cytometry (reference value: 1.01%); type: functional
AGS [5] = assay: Cell cycle arrest in human AGS cells assessed as accumulation at G1 phase at 4 uM after 4 to 48 hrs by propidium iodide staining based flow cytometry (reference value: 22.82%); type: functional
In short: (§3)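 AGS cells seeded at 1 × 10^5/well and attached 24 h at 37 °C, 5% CO2. Exposed to 4 μM compound for varying times, then fixed in 70% ethanol at −20 °C overnight. Stained with PI/RNase buffer 15–20 min in the dark; 20000 cells per sample read by flow cytometry (488 nm excitation, FL-3 630 nm). Three repeats.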

A549 = assay: Antiproliferative activity against human A549 cells after 48 hrs by CCK8 assay; type: functional, cell-based; details: A549, 48 h
In short: (§4)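 Cells seeded at 6 × 10^3 cells/well and left 12 h at 37 °C, 5% CO2. Medium then replaced with serial compound dilutions, bortezomib as positive control. After 48 h, CCK-8 added for 4 h and absorbance read at 450 nm. Three repeats; IC50 from normalized nonlinear regression of inhibition curves.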

[6] = target: Cyclin-dependent kinase 2/cyclin E1 (Homo sapiens) (UniProt P24864+P24941); assay: Inhibition of CDK2/cyclin E (unknown origin) at 30 uM relative to control; type: protein-complex assay
AGS [7] = assay: Induction of apoptosis in human AGS cells assessed as late apoptotic cells at 10 uM after 36 hrs by Annexin-V-FITC/propidium iodide staining based flow cytometry (reference value: 1.71%); type: functional
[8] = target: Serine/threonine-protein kinase PLK1 (Homo sapiens) (UniProt P53350); assay: Inhibition of PLK (unknown origin) at 30 uM relative to control
AGS [9] = assay: Inhibition of UAE in human AGS cells assessed as reduction in Ubc10-Ub conjugation level at 2 to 10 uM after 24 hrs by Western blot analysis; type: cell-based
In short: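 AGS cells (Ham's F12/10% FBS) exposed to 2, 4, 6, 8 or 10 µM compound, or 0.1% DMSO, for 24 h. RIPA lysates of equal protein run on non-reducing SDS-PAGE. Western blot for Ubc10-Ub or USE1-Ub, with densitometry. Three repeats.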

AGS [10] = assay: Induction of apoptosis in human AGS cells assessed as necrotic cells at 6 uM after 36 hrs by Annexin-V-FITC/propidium iodide staining based flow cytometry (reference value: 1.01%); type: functional
AGS [11] = assay: Induction of apoptosis in human AGS cells assessed as live cells at 10 uM after 36 hrs by Annexin-V-FITC/propidium iodide staining based flow cytometry (reference value: 92.84%); type: functional
[12] = target: T1, NEDD8 activating enzyme (Homo sapiens); assay: Inhibition of NAE-mediated CRL neddylation in human AGS cells assessed as increase in p27 level up to 10 uM after 24 hrs by Western blot analysis; type: cell-based; in short: as §2
[13] = target: Inhibitor of nuclear factor kappa-B kinase subunit beta (Homo sapiens) (UniProt O14920); assay: Inhibition of IKKB (unknown origin) at 30 uM relative to control
AGS [14] = assay: Induction of apoptosis in human AGS cells assessed as early apoptotic cells at 8 uM after 36 hrs by Annexin-V-FITC/propidium iodide staining based flow cytometry (reference value: 4.44%); type: functional
[15] = target: cAMP-dependent protein kinase catalytic subunit alpha (Homo sapiens) (UniProt P17612); assay: Inhibition of PKAalpha (unknown origin) at 30 uM relative to control
SK-OV-3 = assay: Antiproliferative activity against human SKOV3 cells after 48 hrs by CCK8 assay; type: functional, cell-based; details: SK-OV-3, 48 h; in short: as §4
AGS [16] = assay: Induction of apoptosis in human AGS cells assessed as early apoptotic cells at 4 uM after 36 hrs by Annexin-V-FITC/propidium iodide staining based flow cytometry (reference value: 4.44%); type: functional
AGS [17] = assay: Induction of apoptosis in human AGS cells assessed as live cells at 6 uM after 36 hrs by Annexin-V-FITC/propidium iodide staining based flow cytometry (reference value: 92.84%); type: functional
AGS [18] = assay: Cell cycle arrest in human AGS cells assessed as accumulation at sub-G1 phase at 4 uM after 24 hrs by propidium iodide staining based flow cytometry; type: functional; in short: as §3
AGS [19] = assay: Induction of apoptosis in human AGS cells assessed as late apoptotic cells at 6 uM after 36 hrs by Annexin-V-FITC/propidium iodide staining based flow cytometry (reference value: 1.71%); type: functional
AGS [20] = assay: Synergistic antiproliferative activity against human AGS cells assessed as combination index constant at 1.5 uM after 48 hrs in presence of 10 nM BTZ by CCK8 assay; type: functional; in short: as §1
[21] = target: Serine/threonine-protein kinase Chk2 (Homo sapiens) (UniProt O96017); assay: Inhibition of CHK2 (unknown origin) at 30 uM relative to control
[22] = target: RAC-alpha serine/threonine-protein kinase (Homo sapiens) (UniProt P31749); assay: Inhibition of AKT (unknown origin) at 30 uM relative to control
[23] = target: Epidermal growth factor receptor (Homo sapiens) (UniProt P00533); assay: Inhibition of EGFR (unknown origin) at 30 uM relative to control
[24] = Selectivity index, ratio of IC50 for HUVEC to IC50 for human AGS cells; type: toxicity; details: HUVEC versus AGS cells, read-out: Ratio IC50
[25] = Antiproliferative activity against human LO2 cells after 48 hrs by CCK8 assay; type: cell-based, L02; details: read-out: LC50
[26] = Antiproliferative activity against HEK293T cells after 48 hrs by CCK8 assay; type: cell-based, HEK-293T; details: human, read-out: LC50
AGS [27] = assay: Induction of apoptosis in human AGS cells assessed as late apoptotic cells at 8 uM after 36 hrs by Annexin-V-FITC/propidium iodide staining based flow cytometry (reference value: 1.71%); type: functional
AGS [28] = assay: Antiproliferative activity against human AGS cells after 48 hrs by CCK8 assay; type: functional, cell-based; in short: as §4

Chain of Inhibitor of nuclear factor kappa-B kinase subunit beta (Homo sapiens) (O14920 whole entry): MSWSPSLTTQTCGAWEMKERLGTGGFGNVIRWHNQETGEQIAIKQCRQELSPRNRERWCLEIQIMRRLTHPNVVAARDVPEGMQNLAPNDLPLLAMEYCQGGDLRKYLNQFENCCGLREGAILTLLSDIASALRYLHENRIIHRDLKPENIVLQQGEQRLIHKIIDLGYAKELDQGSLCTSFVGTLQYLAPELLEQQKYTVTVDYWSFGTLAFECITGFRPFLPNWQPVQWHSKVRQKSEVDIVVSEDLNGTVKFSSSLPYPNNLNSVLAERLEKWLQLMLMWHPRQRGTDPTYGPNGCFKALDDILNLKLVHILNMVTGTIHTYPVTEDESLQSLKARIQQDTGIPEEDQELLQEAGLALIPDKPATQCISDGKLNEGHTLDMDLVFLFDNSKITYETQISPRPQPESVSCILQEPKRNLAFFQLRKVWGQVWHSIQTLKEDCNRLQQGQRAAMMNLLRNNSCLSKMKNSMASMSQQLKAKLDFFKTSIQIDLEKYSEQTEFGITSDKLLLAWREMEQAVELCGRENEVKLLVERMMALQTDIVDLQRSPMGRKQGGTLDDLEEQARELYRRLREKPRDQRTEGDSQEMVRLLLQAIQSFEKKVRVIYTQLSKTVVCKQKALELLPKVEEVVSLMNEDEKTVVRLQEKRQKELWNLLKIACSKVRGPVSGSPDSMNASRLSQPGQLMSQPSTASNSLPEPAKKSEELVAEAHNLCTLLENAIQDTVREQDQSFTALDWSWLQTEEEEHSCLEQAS
Chain of RAC-alpha serine/threonine-protein kinase (Homo sapiens) (P31749 whole entry): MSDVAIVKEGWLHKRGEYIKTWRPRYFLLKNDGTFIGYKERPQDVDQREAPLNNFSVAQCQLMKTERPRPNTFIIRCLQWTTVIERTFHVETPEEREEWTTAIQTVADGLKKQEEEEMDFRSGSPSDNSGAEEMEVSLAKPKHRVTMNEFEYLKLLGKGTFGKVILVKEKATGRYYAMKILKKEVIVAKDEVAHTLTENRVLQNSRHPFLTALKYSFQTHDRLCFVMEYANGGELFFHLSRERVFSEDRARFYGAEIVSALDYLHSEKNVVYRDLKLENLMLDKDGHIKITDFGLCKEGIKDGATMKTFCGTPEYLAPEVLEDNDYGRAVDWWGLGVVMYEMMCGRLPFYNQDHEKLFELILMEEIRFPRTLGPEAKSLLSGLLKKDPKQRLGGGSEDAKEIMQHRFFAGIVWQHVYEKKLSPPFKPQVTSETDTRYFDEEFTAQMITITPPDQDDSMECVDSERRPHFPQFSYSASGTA
Chain of Epidermal growth factor receptor (Homo sapiens) (P00533 whole entry): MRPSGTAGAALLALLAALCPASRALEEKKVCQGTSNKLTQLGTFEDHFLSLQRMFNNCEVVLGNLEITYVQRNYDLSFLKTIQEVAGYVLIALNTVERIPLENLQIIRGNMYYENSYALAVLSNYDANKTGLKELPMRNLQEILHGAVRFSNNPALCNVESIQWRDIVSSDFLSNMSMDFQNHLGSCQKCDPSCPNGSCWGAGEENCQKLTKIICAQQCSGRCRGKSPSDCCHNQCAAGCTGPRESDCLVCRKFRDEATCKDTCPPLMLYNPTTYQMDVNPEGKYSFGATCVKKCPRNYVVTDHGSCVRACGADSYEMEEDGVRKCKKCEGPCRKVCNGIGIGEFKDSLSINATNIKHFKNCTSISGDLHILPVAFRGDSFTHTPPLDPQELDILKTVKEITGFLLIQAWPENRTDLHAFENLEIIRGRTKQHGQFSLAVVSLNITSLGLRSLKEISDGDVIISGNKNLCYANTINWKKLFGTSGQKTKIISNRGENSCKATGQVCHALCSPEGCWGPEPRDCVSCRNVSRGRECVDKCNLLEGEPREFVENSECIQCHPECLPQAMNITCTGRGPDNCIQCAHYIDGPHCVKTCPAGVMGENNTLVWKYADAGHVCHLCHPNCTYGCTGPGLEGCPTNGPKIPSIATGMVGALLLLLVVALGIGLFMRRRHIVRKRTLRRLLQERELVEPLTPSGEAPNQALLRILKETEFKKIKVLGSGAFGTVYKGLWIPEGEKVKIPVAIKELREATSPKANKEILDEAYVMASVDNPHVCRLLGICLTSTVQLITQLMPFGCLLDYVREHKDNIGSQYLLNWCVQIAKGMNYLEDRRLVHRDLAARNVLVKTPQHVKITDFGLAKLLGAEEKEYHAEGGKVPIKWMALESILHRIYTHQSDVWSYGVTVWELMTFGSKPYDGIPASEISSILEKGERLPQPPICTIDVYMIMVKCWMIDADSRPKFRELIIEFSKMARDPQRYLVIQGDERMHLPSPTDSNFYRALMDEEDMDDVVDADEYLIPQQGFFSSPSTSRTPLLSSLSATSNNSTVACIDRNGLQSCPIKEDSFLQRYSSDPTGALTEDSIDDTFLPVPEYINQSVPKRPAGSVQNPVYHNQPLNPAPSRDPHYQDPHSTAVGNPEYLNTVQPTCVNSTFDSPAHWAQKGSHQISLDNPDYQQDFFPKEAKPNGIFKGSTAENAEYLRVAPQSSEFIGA
Chain of Serine/threonine-protein kinase Chk1 (Homo sapiens) (O14757 whole entry): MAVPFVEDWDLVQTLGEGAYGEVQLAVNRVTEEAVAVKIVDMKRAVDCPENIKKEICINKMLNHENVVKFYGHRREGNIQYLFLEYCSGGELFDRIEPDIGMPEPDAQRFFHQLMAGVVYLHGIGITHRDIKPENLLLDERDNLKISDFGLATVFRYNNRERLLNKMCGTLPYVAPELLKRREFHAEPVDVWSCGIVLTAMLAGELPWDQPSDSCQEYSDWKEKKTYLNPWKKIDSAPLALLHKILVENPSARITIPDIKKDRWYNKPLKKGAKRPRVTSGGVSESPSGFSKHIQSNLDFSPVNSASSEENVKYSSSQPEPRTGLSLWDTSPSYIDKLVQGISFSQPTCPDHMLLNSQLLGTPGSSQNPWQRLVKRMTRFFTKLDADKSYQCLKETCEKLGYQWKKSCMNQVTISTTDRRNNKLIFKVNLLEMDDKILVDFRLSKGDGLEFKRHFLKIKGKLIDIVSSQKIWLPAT
Chain of Serine/threonine-protein kinase Chk2 (Homo sapiens) (O96017 whole entry): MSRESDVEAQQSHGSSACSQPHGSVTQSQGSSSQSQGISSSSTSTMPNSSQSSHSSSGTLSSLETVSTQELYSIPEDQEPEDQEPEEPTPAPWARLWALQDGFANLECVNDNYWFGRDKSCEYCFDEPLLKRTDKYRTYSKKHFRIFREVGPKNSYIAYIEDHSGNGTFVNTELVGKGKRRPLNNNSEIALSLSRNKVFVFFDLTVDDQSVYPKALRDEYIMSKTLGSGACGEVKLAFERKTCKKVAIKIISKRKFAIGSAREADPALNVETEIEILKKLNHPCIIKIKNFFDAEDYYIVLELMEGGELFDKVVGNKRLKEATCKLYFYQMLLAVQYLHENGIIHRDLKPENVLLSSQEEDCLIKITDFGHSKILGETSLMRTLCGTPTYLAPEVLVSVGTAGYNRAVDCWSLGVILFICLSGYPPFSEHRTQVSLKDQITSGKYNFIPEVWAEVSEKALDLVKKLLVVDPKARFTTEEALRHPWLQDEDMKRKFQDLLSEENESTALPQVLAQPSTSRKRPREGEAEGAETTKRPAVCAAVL
Chain of Serine/threonine-protein kinase PLK1 (Homo sapiens) (P53350 whole entry): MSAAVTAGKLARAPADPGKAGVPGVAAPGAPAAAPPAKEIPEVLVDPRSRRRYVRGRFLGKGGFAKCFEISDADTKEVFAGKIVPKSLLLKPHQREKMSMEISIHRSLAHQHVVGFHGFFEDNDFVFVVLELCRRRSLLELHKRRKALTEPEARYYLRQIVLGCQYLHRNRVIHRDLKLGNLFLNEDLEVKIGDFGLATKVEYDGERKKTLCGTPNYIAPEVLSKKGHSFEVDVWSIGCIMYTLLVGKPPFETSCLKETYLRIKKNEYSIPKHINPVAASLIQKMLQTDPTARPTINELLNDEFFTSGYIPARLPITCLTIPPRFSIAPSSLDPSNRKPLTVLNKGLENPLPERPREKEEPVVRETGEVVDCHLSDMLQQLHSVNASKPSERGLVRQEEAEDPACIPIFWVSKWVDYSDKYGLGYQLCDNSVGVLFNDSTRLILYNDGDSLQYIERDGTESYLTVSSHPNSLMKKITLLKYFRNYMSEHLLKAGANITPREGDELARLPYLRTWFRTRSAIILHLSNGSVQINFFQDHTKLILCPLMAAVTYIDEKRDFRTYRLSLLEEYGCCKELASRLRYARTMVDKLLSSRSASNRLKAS

For `O=c1cc(-c2ccc(-c3ccccc3)cc2)c2ccc(N3CCC(NCCc4ccccc4)CC3)cc2o1`, the CI (AGS [1]) was 1.13, the inhibition [2] was “Dose-dependent effect” and the inhibition [3] was 1.01%. The Activity (AGS [4]) was 1.03%, the Activity (AGS [5]) was 48.88% and the IC50 (A549) was 2.14 µM. It also gave an inhibition [6] of 4.57%, an Activity (AGS [7]) of 44.73% and an inhibition [8] of 5.58%. For the same compound, the inhibition (AGS [9]) was “Active”, the Activity (AGS [10]) was 3.33% and the Activity (AGS [11]) was 7.4%. For the same compound, the inhibition [12] was “Active”, the inhibition [13] was 1.07% and the Activity (AGS [14]) was 50.39%. It also gave an inhibition [15] of 5.17%, an IC50 (SK-OV-3) of 3.29 µM and an Activity (AGS [16]) of 7.77%. For the same compound, the Activity (AGS [17]) was 14.99%, the Activity (AGS [18]) was “Active” and the Activity (AGS [19]) was 35.77%. It also gave a CI (AGS [20]) of 1.35, an inhibition [21] of 9.44% and an inhibition [22] of 9.87%. For the same compound, the inhibition [23] was 2.77%, the selectivity ratio [24] was 14 to 18 and the CC50 at 48 h [25] was 13.5 µM. The CC50 at 48 h [26] was 12.9 µM, the Activity (AGS [27]) was 35.01% and the IC50 (AGS [28]) was 0.76 µM.
